One block for each compound: values may come before it.
Legend:
[1] = tested on: Bmal1-dLuc U2OS cells; experiment: Cell-based circadian assay, Bmal1-dLuc reporter; parameters: species or system human
Method in brief: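 Stable U2OS Bmal1-dLuc cells were seeded at 3000 per well in DMEM/10% FBS. After 2 days, B27/HEPES explant medium with 0.2 or 1 mM luciferin (pH 7.2) was added, plus compound (final 0.7% DMSO). Luminescence was read every 100 min for 5 days, first day excluded. Period came from curve fitting; intensity was averaged over the run; n = 4. LogEC50 was from sigmoidal fits of threefold 12-point series.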

[2] = tested on: Caki-2; experiment: Proliferation assay of RCC line Caki-2; format: cell-based, human; settings: Caki-2, 2 days
Method in brief: (§1)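 Lines were kept in RPMI-1640/10% FBS and plated 1 day before treatment. Seeding per well: Caki-2 and A704 at 2.0 × 10^4; 786-O, A498, 769-P and ACHN at 1.0 × 10^4; RCC4+vec at 0.7 × 10^4; RCC4+VHL at 0.8 × 10^4. Two days after dosing, cells were stained with Hoechst 33342 (2 μg/ml, 1 h) and counted by imaging.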

[3] = tested on: A704; experiment: Proliferation assay of RCC line A704; format: cell-based, human; settings: A704, 2 days
Method in brief: as §1

[4] = tested on: ACHN; experiment: Proliferation assay of RCC line ACHN; format: cell-based, human; settings: 2 days
Method in brief: as §1

[5] = tested on: Per2-dLuc U2OS cells; experiment: Cell-based circadian assay, Per2-dLuc reporter; parameters: species or system human
[6] = tested on: cells differentiated from Per2::LucSV knock-in ES cells; experiment: Circadian assay in differentiated ES cells; format: cell-based, mouse
Method in brief: (§2)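 ES cells were kept on feeder fibroblasts; Per2 was disrupted by CRISPR-Cas9 in Bmal1-Luc ES cells. Embryoid bodies formed over 2 days in low-attachment wells, then grew 26 days on gelatin. On day 28, cells got 100 nM dexamethasone for 1 h, then 0.2 mM luciferin with compound. Luminescence was integrated 1 min every 20 min; period came from sine-wave fitting. Replicates: Per2::LucSV n = 4; Per2 knockout versus wild-type n = 3 to 4.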

[7] = tested on: lung explants from Per2::Luc mice; experiment: Circadian rhythms in lung explants; format: cell-based, mouse
Method in brief: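 Lung pieces from Per2::Luc knock-in mice were cultured in luciferin-containing explant medium with compound (final 0.24% DMSO). Luminescence was recorded every 30 min for 5 days, excluding the first day. Period was derived by curve fitting.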

[8] = biological target: CK2 (Homo sapiens, UniProt P68400); experiment: biochemical
[9] = biological target: PIM2 (Homo sapiens, UniProt Q9P1W9); experiment: In vitro PIM2 kinase assay; format: biochemical
Method in brief: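 Kinase-Glo assay measuring remaining ATP. Compound was added (final 5% DMSO) and reactions were started with ATP (final 3 μM). PIM2 ran at 30°C for 3 h. The CK2 comparator used CK2 (1.5 ng/μl) with 50 μM substrate peptide in 40 mM tris, 10 mM MgCl2, 0.5 mM DTT, 150 mM NaCl, pH 7.5, at 37°C for 1.5 h.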

[10] = biological target: CLK2 (Homo sapiens, UniProt P49760); experiment: In vitro CLK2 kinase assay; format: biochemical
[11] = biological target: CKIδ (Homo sapiens, UniProt P48730); experiment: In vitro CKIδ kinase assay; format: biochemical
[12] = biological target: CKIα (Homo sapiens, UniProt P48729); experiment: In vitro CKIα kinase assay; format: biochemical
[13] = biological target: CRY1 (Mus musculus, UniProt P97784); experiment: CRY1 degradation assay; format: cell-based; settings: CRY1-LUC HEK293 cells, 24 h
[14] = biological target: GSK-3β (Homo sapiens, UniProt P49841); experiment: Kinase profiling; format: biochemical; settings: 5 μM
[15] = tested on: 59 kinases from a variety of classes; experiment: Kinase profiling, panel of 60 kinases; format: biochemical; settings: 5 μM
[16] = biological target: T1, CK2 (Homo sapiens, UniProt P19784+P68400); experiment: Cellular CK2 activity, anti-phospho CK2 substrate immunoblot, HEK293T; format: cell-based; settings: HEK293T cells, 24 hours, various concentrations
[17] = biological target: T1, CK2; experiment: Cellular CK2 activity, anti-phospho CK2 substrate immunoblot, U2OS; format: cell-based; settings: U2OS cells, 24 hours, concentrations similar to those that affected circadian period
[18] = tested on: PKA (protein kinase A); experiment: Anti-phospho PKA substrate immunoblot, HEK293T; format: cell-based, human; settings: HEK293T cells, 24 hours
Method in brief: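 HEK293T cells exposed to a range of test compound concentrations for 24 hours. Lysates were immunoblotted with anti-phospho CK2 substrate antibody, then the membrane was reprobed with anti-phospho PKA substrate and anti-β-actin antibodies.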

[19] = tested on: PER2; experiment: Phosphoproteomics of Flag-tagged PER2 in HEK293T cells; format: cell-based, mouse; settings: full-length PER2, 8 μM, 24 h (table S1)
Method in brief: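 HEK293T cells were reverse-transfected (Lipofectamine 2000) with C-terminal 3XFlag-tagged mouse PER2 plus CK2α. After 24 h, they received 0 or 8 μM compound for 24 h. Lysis was in 1% NP-40 buffer (pH 8.0) with phosphatase inhibitors, followed by anti-Flag immunoprecipitation and LC-MS/MS after four-protease digestion. Phosphorylation was expressed as phosphopeptide/total peptide spectra, and the effect as the treated/control ratio.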

[20] = tested on: BMAL1 S90; experiment: BMAL1 S90 phosphorylation immunoblot in NIH-3T3 cells; format: cell-based, mouse; settings: 10 μM, different times
Method in brief: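 NIH-3T3 cells were exposed to 10 μM test compound for varying times. Lysates were immunoprecipitated with anti-BMAL1 antibody, then immunoblotted with anti-P-BMAL1-S90 and anti-BMAL1 antibodies. Protein was quantified by Bradford.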

[21] = tested on: Per2 knockout cells differentiated from ES cells; experiment: Circadian assay in Per2 knockout cells differentiated from Bmal1-Luc ES cells; format: cell-based, mouse
Method in brief: as §2

[22] = tested on: A498; experiment: Proliferation assay of RCC line A498; format: cell-based, human; settings: A498, 2 days
Method in brief: as §1

[23] = tested on: 769-P; experiment: Proliferation assay of RCC line 769-P; format: cell-based, human; settings: 2 days
Method in brief: as §1

[24] = tested on: 786-O; experiment: Proliferation assay of RCC line 786-O; format: cell-based, human; settings: 2 days
Method in brief: as §1

[25] = tested on: RCC4+vec; experiment: Proliferation assay of RCC line RCC4+vec; format: cell-based, human; settings: 2 days
Method in brief: as §1

[26] = tested on: RCC4+VHL; experiment: Proliferation assay of RCC line RCC4+VHL; format: cell-based, human; settings: 2 days
Method in brief: as §1

[27] = tested on: MLL-AF9 leukemia cells; experiment: Proliferation assay of MLL-AF9 leukemia cells; format: cell-based; settings: mouse MLL-AF9 leukemia cells, 2 days
Method in brief: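 GFP-positive MLL-AF9 leukemia cells were taken from leukemic mouse bone marrow and kept in IMDM/10% FBS with SCF 20 ng/ml and mIL-3, mIL-6 and GM-CSF at 10 ng/ml each. Cells were plated at 2.0 × 10^4 per well with compound, incubated at 37°C for 2 days, then counted by flow cytometry.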

[28] = tested on: LSK hematopoietic progenitor cells; experiment: Proliferation assay of LSK hematopoietic progenitor cells; format: cell-based, mouse; settings: LSK hematopoietic progenitor cells (normal counterpart), 2 days
Method in brief: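 LSK progenitors were maintained in StemSpan with SCF and TPO (100 ng/ml each). Cells were plated at 1.0 × 10^4 per well with compound, held at 37°C for 2 days, then counted by flow cytometry.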

[29] = tested on: OCI-AML3; experiment: Proliferation assay of OCI-AML3 cells; format: cell-based, human; settings: OCI-AML3, 4 days
Method in brief: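 OCI-AML3 cells were kept in MEM alpha/20% FBS, plated at 1.0 × 10^4 per well with compound, and incubated at 37°C for 4 days. Viability was read with Cell Counting Kit-8.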

[30] = tested on: MLL-AF9 tissues (spleen and bone marrow explants); format: cell-based, mouse; settings: MLL-AF9 tissues relative to the control
Method in brief: (§3)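 Explants: spleen and bone marrow from transplant mice. MLL-AF9 leukemia cells derived from Per2::Luc bone marrow were serially transplanted into nonreporter C57BL/6J mice. Controls were C57BL/6J recipients of Per2::Luc bone marrow, used 3 months later. Tissue was cultured in luciferin explant medium with compound (0.24% DMSO final). Luminescence was read every 30 min for 5 days, first day excluded. Period was curve-fitted; intensity was averaged over the run. MLL-AF9 n = 11; control n = 10 to 20.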

[31] = tested on: control spleen and bone marrow explants; experiment: Per2::Luc rhythms in control spleen and bone marrow explants; format: cell-based, mouse
Method in brief: as §3

[32] = biological target: recombinant CK2 (α2β2 tetramer) (Homo sapiens, UniProt P68400); format: binding; settings: recombinant CK2, agarose-conjugated GO457, immunoblot
[33] = tested on: CK2α (CSNK2A1), CK2α′ (CSNK2A2), CK2β (CSNK2B), and GSK-3β (GSK3B); format: binding, human; settings: U2OS cell lysate, 50 μM free compound
Method in brief: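 Unsynchronized confluent U2OS cells (1.6 × 10^8) were Dounce-homogenized in MOPS/EGTA/MgCl2/DTT buffer (pH 7.2) and sonicated. NP-40 was added to 0.5%, and the extract was cleared at 14,000g. Halves were preincubated with 0 or 50 μM free compound (0.5% DMSO) at 4°C for 30 min, then with the agarose-conjugated probe for 1 h. Bound proteins were in-gel digested for nanoLC-MS/MS; two independent experiments.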

T1 sequence (P68400 whole entry): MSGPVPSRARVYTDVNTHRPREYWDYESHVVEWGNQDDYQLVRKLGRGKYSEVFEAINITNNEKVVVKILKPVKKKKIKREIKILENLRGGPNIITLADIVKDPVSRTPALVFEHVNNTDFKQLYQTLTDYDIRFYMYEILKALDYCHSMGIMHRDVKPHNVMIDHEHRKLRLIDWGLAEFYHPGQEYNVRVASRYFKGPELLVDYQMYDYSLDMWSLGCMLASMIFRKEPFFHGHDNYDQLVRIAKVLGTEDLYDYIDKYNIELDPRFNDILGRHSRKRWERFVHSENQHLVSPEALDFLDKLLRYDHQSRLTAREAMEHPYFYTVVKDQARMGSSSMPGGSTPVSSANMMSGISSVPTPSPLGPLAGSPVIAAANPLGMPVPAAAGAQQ
T1 sequence (P19784 whole entry): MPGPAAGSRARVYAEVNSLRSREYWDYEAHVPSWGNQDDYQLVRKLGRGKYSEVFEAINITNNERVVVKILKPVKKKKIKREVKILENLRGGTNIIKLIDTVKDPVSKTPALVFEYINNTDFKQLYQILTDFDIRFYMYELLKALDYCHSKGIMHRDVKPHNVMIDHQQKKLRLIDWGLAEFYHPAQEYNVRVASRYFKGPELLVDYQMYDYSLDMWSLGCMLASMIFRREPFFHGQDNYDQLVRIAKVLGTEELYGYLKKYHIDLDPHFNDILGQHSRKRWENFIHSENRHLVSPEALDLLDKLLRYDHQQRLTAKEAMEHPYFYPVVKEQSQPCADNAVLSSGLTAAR
T1 sequence (P67870 whole entry partner): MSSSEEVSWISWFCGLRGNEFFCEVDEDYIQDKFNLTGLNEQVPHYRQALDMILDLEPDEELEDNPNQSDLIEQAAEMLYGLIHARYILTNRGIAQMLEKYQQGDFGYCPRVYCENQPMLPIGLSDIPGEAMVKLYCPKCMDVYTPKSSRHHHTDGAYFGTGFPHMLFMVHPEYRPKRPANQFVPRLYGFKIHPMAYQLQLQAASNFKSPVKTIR
Sequence of PIM2 (Q9P1W9 whole entry): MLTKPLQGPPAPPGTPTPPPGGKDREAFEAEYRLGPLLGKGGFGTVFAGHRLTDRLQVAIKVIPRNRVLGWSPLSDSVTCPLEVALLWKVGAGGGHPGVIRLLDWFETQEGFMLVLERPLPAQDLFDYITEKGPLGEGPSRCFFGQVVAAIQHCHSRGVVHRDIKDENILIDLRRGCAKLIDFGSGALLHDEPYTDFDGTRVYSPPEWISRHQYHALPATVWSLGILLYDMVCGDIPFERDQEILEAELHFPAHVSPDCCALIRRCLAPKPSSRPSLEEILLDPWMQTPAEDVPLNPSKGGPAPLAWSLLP
Sequence of CK2 (Homo sapiens, UniProt P68400) (P68400 whole entry): as the sequence (P68400 whole entry) above
Sequence of CK2 (Homo sapiens, UniProt P68400) (P67870 whole entry partner): as the sequence (P67870 whole entry partner) above
Sequence of CLK2 (P49760 whole entry): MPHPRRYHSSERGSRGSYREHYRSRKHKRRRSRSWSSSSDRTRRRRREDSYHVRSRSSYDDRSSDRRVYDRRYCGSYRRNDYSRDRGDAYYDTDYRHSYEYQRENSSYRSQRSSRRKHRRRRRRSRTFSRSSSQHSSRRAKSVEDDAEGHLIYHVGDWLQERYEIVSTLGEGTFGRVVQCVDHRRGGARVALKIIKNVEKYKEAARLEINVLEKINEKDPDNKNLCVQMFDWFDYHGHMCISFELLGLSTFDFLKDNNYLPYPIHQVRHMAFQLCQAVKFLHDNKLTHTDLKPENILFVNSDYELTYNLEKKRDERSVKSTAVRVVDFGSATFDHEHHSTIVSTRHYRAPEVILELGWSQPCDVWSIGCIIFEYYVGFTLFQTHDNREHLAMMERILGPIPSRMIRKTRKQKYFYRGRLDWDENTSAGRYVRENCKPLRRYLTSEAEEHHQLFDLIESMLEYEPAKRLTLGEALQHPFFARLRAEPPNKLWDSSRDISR
Sequence of CRY1 (P97784 whole entry): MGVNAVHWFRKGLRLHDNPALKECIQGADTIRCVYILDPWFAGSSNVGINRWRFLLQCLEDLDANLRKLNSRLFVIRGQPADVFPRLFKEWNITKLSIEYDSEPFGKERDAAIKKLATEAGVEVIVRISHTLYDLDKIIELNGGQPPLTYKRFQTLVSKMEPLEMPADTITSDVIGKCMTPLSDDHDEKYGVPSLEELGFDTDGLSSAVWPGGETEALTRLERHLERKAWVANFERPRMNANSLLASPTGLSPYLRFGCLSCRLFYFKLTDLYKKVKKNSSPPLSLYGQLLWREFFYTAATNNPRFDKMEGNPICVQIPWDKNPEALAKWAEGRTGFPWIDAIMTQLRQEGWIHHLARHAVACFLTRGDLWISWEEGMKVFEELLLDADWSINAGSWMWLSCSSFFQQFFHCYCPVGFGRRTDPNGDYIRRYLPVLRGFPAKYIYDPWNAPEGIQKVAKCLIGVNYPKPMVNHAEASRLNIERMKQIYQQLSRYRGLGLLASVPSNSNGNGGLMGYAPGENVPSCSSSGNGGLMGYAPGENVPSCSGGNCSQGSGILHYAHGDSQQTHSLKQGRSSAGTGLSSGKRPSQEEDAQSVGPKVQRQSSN
Sequence of GSK-3β (P49841 whole entry): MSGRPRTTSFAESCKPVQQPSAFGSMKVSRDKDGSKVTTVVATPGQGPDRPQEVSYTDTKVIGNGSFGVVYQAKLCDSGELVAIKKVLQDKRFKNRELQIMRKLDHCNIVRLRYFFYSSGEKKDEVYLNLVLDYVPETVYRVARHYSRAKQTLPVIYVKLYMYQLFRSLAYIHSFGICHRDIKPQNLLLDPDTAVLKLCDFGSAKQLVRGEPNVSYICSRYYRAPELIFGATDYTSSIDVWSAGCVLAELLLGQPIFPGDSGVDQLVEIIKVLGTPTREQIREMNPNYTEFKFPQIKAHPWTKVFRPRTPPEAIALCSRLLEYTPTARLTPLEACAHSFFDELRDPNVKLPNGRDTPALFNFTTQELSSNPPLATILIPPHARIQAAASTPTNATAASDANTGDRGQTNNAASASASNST
Sequence of recombinant CK2 (α2β2 tetramer) (P68400 whole entry): as the sequence (P68400 whole entry) above
Sequence of recombinant CK2 (α2β2 tetramer) (P67870 whole entry partner): as the sequence (P67870 whole entry partner) above
Sequence of CKIδ (P48730 whole entry, species assumed): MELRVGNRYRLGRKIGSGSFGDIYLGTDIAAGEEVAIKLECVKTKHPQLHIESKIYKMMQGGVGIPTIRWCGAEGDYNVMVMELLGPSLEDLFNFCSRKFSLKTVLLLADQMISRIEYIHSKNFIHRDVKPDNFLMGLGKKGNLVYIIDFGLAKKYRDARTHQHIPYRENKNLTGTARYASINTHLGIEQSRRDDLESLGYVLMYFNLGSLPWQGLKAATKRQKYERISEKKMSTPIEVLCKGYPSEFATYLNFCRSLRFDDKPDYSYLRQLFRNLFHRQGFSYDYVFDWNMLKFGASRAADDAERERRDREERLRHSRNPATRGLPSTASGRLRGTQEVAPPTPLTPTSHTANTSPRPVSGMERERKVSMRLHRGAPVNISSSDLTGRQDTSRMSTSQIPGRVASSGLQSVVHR
Sequence of CKIα (P48729 whole entry, species assumed): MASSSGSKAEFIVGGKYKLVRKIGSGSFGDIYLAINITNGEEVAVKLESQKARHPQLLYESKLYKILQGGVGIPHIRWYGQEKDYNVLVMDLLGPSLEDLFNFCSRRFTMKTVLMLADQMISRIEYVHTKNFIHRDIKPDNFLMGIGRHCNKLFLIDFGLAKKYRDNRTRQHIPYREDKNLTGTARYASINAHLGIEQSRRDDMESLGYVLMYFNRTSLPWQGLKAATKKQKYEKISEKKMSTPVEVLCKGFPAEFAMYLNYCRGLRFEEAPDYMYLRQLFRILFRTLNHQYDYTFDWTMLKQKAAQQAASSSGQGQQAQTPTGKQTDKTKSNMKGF

SMILES: O=C(O)c1ccc2c(c1)nc(Nc1cccc(Cl)c1)c1ccncc12 [CX-4945, reference compound]
- Effect on luminescence (reporter signal intensity) ([1]; vs DMSO control): severe reduction in luminescence
- Cell growth [2]: inhibited growth
- Cell growth [3]: less of an effect
- Cell growth [4]: less of an effect

SMILES: CN(C)c1nc2c(Br)c(Br)c(Br)c(Br)c2[nH]1 [DMAT, reference compound]
- Effect on luminescence (reporter signal intensity) ([1]; vs DMSO control): severe reduction in luminescence

- IC50 [8]: 0.007 µM
- IC50 [9]: 13 µM
- IC50 ratio against CK2 over PIM family kinase (PIM2) ([9]; PIM2 IC50 relative to CK2 IC50): > 1000
- IC50 [10]: > 50 µM
- Effect on CKIδ activity in vitro [11]: minor effects
- Effect on CKIα activity in vitro [12]: minor effects
- CRY1 stabilization in cell-based degradation assay [13]: no stabilization of CRY1
- Effect on GSK-3β activity [14]: minor effect
- Effect on the activity of 59 kinases [15]: only a moderate or minor effect
- Cellular CK2 activity (anti-phospho CK2 substrate antibody) [17]: Inhibition of cellular CK2 activity
- Signal of anti-phospho PKA substrate antibody [18]: not affected by GO289
SMILES: COc1cc(/C=N/n2c(SC)nnc2-c2ccccc2)c(Br)cc1O [GO289]
- Effect on circadian period [1]: dose-dependent lengthening of circadian period
- Effect on luminescence (reporter signal intensity) ([1]; vs DMSO control): little effect on luminescence
- Lengthening of circadian period ([1]; vs DMSO control): more than 12 hours
- Effect on circadian period [5]: dose-dependent lengthening of circadian period
- Effect on circadian period [6]: lengthened periods
- Effect on circadian period [7]: lengthened periods
- Phosphorylation of CK2 substrates (anti-phospho CK2 substrate antibody) [16]: reduced by GO289 in a dose-dependent manner
- Phosphorylation of PER2 T12/S13 and S53 (previously reported CK2 sites) [19]: either unchanged or up-regulated
- BMAL1 S90 phosphorylation (immunoblot) [20]: down-regulation
- Period lengthening of Bmal1-Luc rhythms in Per2 knockout vs wild-type cells [21]: slightly enhanced
- Cell growth [2]: strongly inhibited
- Cell growth [22]: strongly inhibited
- Cell growth [23]: strongly inhibited
- Cell growth [24]: less affected
- Cell growth [25]: less affected
- Cell growth [26]: less affected
- Cell growth [3]: less affected
- Cell growth [4]: less affected
- Cell growth [27]: significantly reduced growth
- Cell growth [28]: much less affected
- Cell growth [29]: sensitive to GO289
- Luminescence intensity of Per2::Luc reporter [30]: severe reduction in luminescence
- Effect on circadian period [31]: lengthened circadian period
- Competition of CK2 interaction with affinity probe [32]: blocked by increasing concentrations of free GO289
- Competition of protein interactions with affinity probe [33]: blocked by free GO289

SMILES: Cc1cc2sc(NC(=O)Cc3ccccc3)nc2cc1Cl [LH846, reference compound]
- Phosphorylation of CK2 substrates (anti-phospho CK2 substrate antibody) [16]: neither the CKIδ inhibitor LH846 nor the GSK-3 inhibitor CHIR-99021 altered the CK2-specific phosphorylation pattern

- CK2 inhibitory activity in vitro ([8]; in vitro CK2 kinase assay (fig. S5)): complete loss of CK2 inhibition
SMILES: COc1cc(/C(C)=N/n2c(SC)nnc2-c2ccccc2)c(Br)cc1O [compound 27]
